# How the values were obtained:
# [1] = target: HIV-1 RT DNA-dependent DNA polymerase activity (Human immunodeficiency virus type 1 group M subtype B, UniProt P03366); assay: DNA-dependent DNA polymerase assay; type: biochemical; conditions: read-out: inhibition of DNA-dependent DNA polymerase activity
# HIV-1RF isolate = assay: in vitro; type: cell-based
# [2] = test system: selectively-mutated p51 thumb α-helix I variants (Lys275 – Arg286) of HIV-1 RT; type: biochemical; conditions: Supplementary Table S1
# Method in brief: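 Reconstituted p66/p51 RT with p51 thumb mutations (150 - 800 ng), pre-mixed with test compound in DMSO; 18-nt 3′-fluorescein RNA/5′-dabsyl DNA hybrid (250 nM final) added to start. […] Triplicates.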
SMILES,inhibition at 50 µM [1],other results
O=c1[nH]c(-c2ccc(O)c(O)c2)nc2sc3c(c12)CCCCCC3 [Compound 30],> 60%,–
CCCCc1c(C)sc2nc(-c3ccc(O)c(O)c3)[nH]c(=O)c12 [Compound 25],> 60%,–
O=c1[nH]c(-c2ccc(O)c(O)c2)nc2sc3c(c12)CCCC3 [Compound 28],> 60%,protection from HIV infection (HIV-1RF isolate; HIV-1RF in CEM-SS cells): failed to elicit protection from HIV infection
CCCc1c(C)sc2nc(-c3ccc(O)c(O)c3)[nH]c(=O)c12 [Compound 24],–,"selectivity ratio (HIV-1RF isolate; human, sr, selectivity ratio, i.e., CC50/EC50, CC50/EC50): ~6"
Cc1sc2nc(-c3ccc(O)c(O)c3)[nH]c(=O)c2c1C [Compound 9],–,sensitivity of the entire panel of p51 thumb α-helix I variants [2]: uniformly sensitive
